{"data": "Assay results collected from several papers", "target": "Serine/threonine-protein kinase PAK 6 (PAK6, Homo sapiens, UniProt Q9NQU5)"}
{"Compound": "COc1cc2ncnc(Nc3ccc(Oc4ccccc4)cc3C)c2cc1OC", "assay": "enzyme activity, inhibitor", "conditions": "1 µM", "endpoint": "inhibition", "value": "3%"}
{"Compound": "CCS(=O)(=O)c1cc2cc(C[C@@](O)(CC(C)(C)c3ccc(F)cc3C(N)=O)C(F)(F)F)[nH]c2cn1", "assay": "cell-free assay, competition with immobilised ligand", "conditions": "1 µM", "endpoint": "remaining binding", "value": "77%"}
{"Compound": "CC(C)(C)c1nc(-c2cccc(NS(=O)(=O)c3c(F)cccc3F)c2F)c(-c2ccnc(N)n2)s1", "assay": "enzyme activity, inhibitor, radiometric", "conditions": "1 µM", "endpoint": "remaining activity", "value": "79%"}
{"Compound": "Nc1nc(Nc2ccc(S(N)(=O)=O)cc2)nn1C(=O)c1c(F)cccc1F", "assay": "cell-free assay", "conditions": "0.5 µM", "endpoint": "remaining signal", "value": "101%"}
{"Compound": "CNC(=O)c1cc(Oc2ccc(NC(=O)Nc3ccc(Cl)c(C(F)(F)F)c3)cc2)ccn1", "assay": "enzyme activity, inhibitor", "conditions": "10 µM", "endpoint": "inhibition", "value": "-29%"}
{"Compound": "CC(=O)N1CCC(c2ccc(C(=O)NC3=NCCN3)cc2C(F)(F)F)CC1", "assay": "cell-free assay, competition with immobilised ligand", "conditions": "1 µM", "endpoint": "remaining binding", "value": "100%"}
{"Compound": "O=C1Nc2ccc(Cl)cc2C1=Cc1cc(Cl)c(O)c(Cl)c1", "assay": "cell-free assay", "conditions": "0.5 µM", "endpoint": "remaining signal", "value": "97%"}
{"Compound": "N[C@H]1CCN(c2nccc(-c3cnn4ncccc34)n2)C1", "assay": "binding", "conditions": "1 µM", "endpoint": "remaining binding", "value": "87%"}
{"Compound": "Oc1cccc(-c2nc(N3CCOCC3)c3oc4ncccc4c3n2)c1", "assay": "enzyme activity, inhibitor", "conditions": "10 µM", "endpoint": "remaining activity", "value": "108%"}
{"Compound": "CC(C)(O)[C@H]1CC[C@H](Nc2ccc3ncc(-c4cccc(C(F)(F)F)c4)n3n2)CC1", "assay": "enzyme activity, inhibitor", "conditions": "1 µM", "endpoint": "remaining activity", "value": "101%"}
{"Compound": "CCc1ccccc1C(=O)Nc1n[nH]c2c(C)c(F)c(C3C(C#N)=C(C)N(C)C(C)=C3C#N)cc12", "assay": "cell-free assay, competition with immobilised ligand", "conditions": "1 µM", "endpoint": "remaining binding", "value": "93%"}
{"Compound": "Cc1cc(NC(=O)c2cccc3cc(-c4cccc5[nH]nc(N)c45)ccc23)ccc1F", "assay": "enzyme activity, inhibitor", "conditions": "0.1 µM", "endpoint": "activity vs control", "value": "104%"}
{"Compound": "CCCOc1ccc(OC)c(F)c1C(=O)c1ccc(C(=O)N[C@@H]2CNC[C@H]2NC(=O)c2ccc3[nH]ncc3c2)cc1", "assay": "enzyme activity, inhibitor", "conditions": "10 µM", "endpoint": "remaining activity", "value": "68%"}
{"Compound": "Cc1cnc(NC2CCOCC2)nc1-n1cnc(C(=O)NC(CN)c2cc(F)cc(Cl)c2)c1 (centres unmarked)", "assay": "enzyme activity, inhibitor, radiometric", "conditions": "1 µM", "endpoint": "remaining activity", "value": "70%"}
{"Compound": "CC(C)(O)c1cncc(-c2nc3ccc(F)cc3n2C2CC2)c1", "assay": "cell-free assay, competition with immobilised ligand", "conditions": "1 µM", "endpoint": "remaining binding", "value": "100%"}
{"Compound": "CCCS(=O)(=O)Nc1ccc(F)c(C(=O)c2c[nH]c3ncc(-c4ccc(Cl)cc4)cc23)c1F", "assay": "enzyme activity, inhibitor", "conditions": "1 µM", "endpoint": "inhibition", "value": "< 20%"}
{"Compound": "CO[C@H]1CC[C@H](CNc2ccc(S(=O)(=O)NC(=O)c3ccc(N4CCN(CC5=C(c6ccc(Cl)cc6)CC(C)(C)CC5)CC4)cc3Oc3cnc4[nH]ccc4c3)cc2[N+](=O)[O-])CC1", "assay": "cell-free assay, competition with immobilised ligand", "conditions": "1 µM", "endpoint": "remaining binding", "value": "75%"}
{"Compound": "Cc1ccc(C(=O)NCc2ccsc2)cc1C#Cc1cn(C(C)C)c2ncnc(N)c12", "assay": "enzyme activity, inhibitor", "conditions": "1 µM", "endpoint": "activity vs control", "value": "108%"}
{"Compound": "FC(F)(F)Oc1cccc(-c2cnc3ccc(-c4ccncc4)nn23)c1", "assay": "enzyme activity, inhibitor, radiometric", "conditions": "1 µM", "endpoint": "activity vs control", "value": "97%"}
{"Compound": "N#CCCc1ccc2c(c1)-c1[nH]c3ccc([N+](=O)[O-])cc3c1CC(=O)N2", "assay": "cell-free assay", "conditions": "0.5 µM", "endpoint": "remaining signal", "value": "104%"}
{"Compound": "Cc1ccc(NC(=O)c2ccc(C)c(C(F)(F)F)c2)cc1C#Cc1nn(C2CCC(O)CC2)c2ncnc(N)c12 (centres unmarked)", "assay": "cell-free assay", "conditions": "10 µM", "endpoint": "remaining signal", "value": "92%"}
{"Compound": "CNC(=O)c1ccc(Nc2ncc(C(F)(F)F)c(NCc3nccnc3N(C)S(C)(=O)=O)n2)cc1", "assay": "cell-free assay, competition with immobilised ligand", "conditions": "0.1 µM", "endpoint": "remaining binding", "value": "100%"}
{"Compound": "COc1cc(Nc2cnc(C#N)c(O[C@H](C)CN(C)C)n2)ncc1-c1cnn(C)c1", "assay": "enzyme activity, inhibitor, radiometric", "conditions": "10 µM", "endpoint": "remaining activity", "value": "43%"}
{"Compound": "O=C(Nc1cnn(-c2csc(C(=O)NC3COC3)c2)c1)Nc1c(F)cccc1Cl", "assay": "enzyme activity, inhibitor", "conditions": "5 µM", "endpoint": "remaining activity", "value": "92.9%"}
{"Compound": "CC(C)(C)C(=O)c1sc(NC2CCCCC2)nc1N", "assay": "enzyme activity, inhibitor", "conditions": "10 µM", "endpoint": "remaining activity", "value": "98%"}
{"Compound": "CS(=O)(=O)NCC[C@H](NC(=O)c1cncc2c1cnn2-c1ccc(F)cc1)c1ccnc(S(C)(=O)=O)c1", "assay": "cell-free assay, competition with immobilised ligand", "conditions": "1 µM", "endpoint": "remaining binding", "value": "100%"}
{"Compound": "Cc1ccc(C(=O)Nc2ccc(CN3CCN(C)CC3)c(C(F)(F)F)c2)cc1C#Cc1cnc2cccnn12", "assay": "enzyme activity, inhibitor", "conditions": "23.5 nM", "endpoint": "remaining activity", "value": "84%"}
{"Compound": "O=C(NCc1ncc(C(F)(F)F)cc1Cl)c1ccc2c(c1)C1(CCS(=O)(=O)CC1)[C@@H](C1CC1)N2S(=O)(=O)c1ccc(F)cc1", "assay": "cell-free assay, competition with immobilised ligand", "conditions": "1 µM", "endpoint": "remaining binding", "value": "100%"}
{"Compound": "CCN(CC)CCNC(=O)c1c(C)[nH]c(/C=C2\\C(=O)Nc3ccc(F)cc32)c1C", "assay": "enzyme activity, inhibitor", "conditions": "0.3 µM", "endpoint": "inhibition", "value": "-11%"}
